Assay results published in ChEMBL document CHEMBL3425411, “Synthesis of β-Carboline-Based N-Heterocyclic Carbenes and Their Antiproliferative and Antimetastatic Activities against Human Breast Cancer Cells” (J Med Chem, 2015).
pIC50: −log10 of the molar value. Activity calls are given as the source filed them. The calls are words filed in the database; no cut-off is given here.

Experiments:
MDA-MB-231 [1] = experiment: Induction of apoptosis in human MDA-MB-231 cells assessed as late apoptotic cells at 10 uM after 24 hrs by annexin V-propidium iodide/Alexa Fluor 488 staining-based flow cytometric analysis (reference value: 2.08 to 3.78%); type: functional
Outline: (§1)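 MDA-MB-231 cells, about 2 × 10⁵ per well, seeded in triplicate and treated for 24 h in RPMI-1640 with 10% FBS. Stained with Alexa Fluor 488 annexin V and propidium iodide, then read by flow cytometry. AV+/PI+ events were counted as late apoptotic and reported as percentage of cells relative to control. Three independent experiments, mean ± SEM.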

MDA-MB-231 [2] = experiment: Cell cycle arrest in human MDA-MB-231 cells assessed as accumulation at S phase at 2.5 uM after 24 hrs by propidium iodide staining-based flow cytometric analysis (reference value: 32.5 to 34.7%); type: functional
Mus musculus = experiment: Toxicity in Balb/c mouse allografted with mouse 4T1 cells assessed as reduction in body weight at 10 mg/kg, po administered every alternative day for 5 weeks measured twice a week during compound dosing; type: organism-based; design: dose 10 mg/kg, route oral; conditions: in vivo, 840 h
Outline: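 Female Balb/c mice, 8 weeks old, given 7 × 10⁵ 4T1 cells into the second right mammary fat pad, plus a booster of about 5 × 10⁵ cells after 4 days. One week later, 10 mg/kg by oral gavage on alternate days for 5 weeks, n = 6. Vehicle-dosed controls. Body weight and tumour size measured twice weekly.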

4T1 = experiment: Antitumor activity against mouse 4T1 cells allografted in Balb/c mouse assessed as tumor growth inhibition at 10 mg/kg, po administered every alternative day for 5 weeks measured twice a week during compound dosing relative to control; type: functional
Outline: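 4T1 cells (7 × 10⁵) were injected into the second right mammary fat pad of 8-week-old female Balb/c mice, with a booster of about 5 × 10⁵ cells 4 days later. One week after the booster, dosing began at 10 mg/kg by oral gavage on alternate days for 5 weeks (n = 6). Controls received vehicle. Tumor size and body weight were measured twice weekly.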

MDA-MB-231 [3] = experiment: Cytotoxicity against human MDA-MB-231 cells assessed as growth inhibition after 24 to 72 hrs by MTT assay; type: functional, cell-based
Outline: (§2)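 About 5000 cells/well were grown 24 h in RPMI-1640 with 10% FBS, then given fresh medium with compound at various concentrations (from 10 mM DMSO stocks) for 24, 48 and 72 h. MTT (5 mg/mL stock) was added for 2 h and formazan dissolved in DMSO. Absorbance was read at 595 nm and expressed as percent proliferation versus DMSO control.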

MCF7 = experiment: Cytotoxicity against human MCF7 cells assessed as growth inhibition after 24 to 72 hrs by MTT assay; type: functional, cell-based; outline: as §2
MDA-MB-468 = experiment: Cytotoxicity against human MDA-MB-468 cells assessed as growth inhibition after 24 to 72 hrs by MTT assay; type: functional, cell-based; outline: as §2
MDA-MB-231 [4] = experiment: Induction of apoptosis in human MDA-MB-231 cells assessed as early apoptotic cells at 10 uM after 24 hrs by annexin V-propidium iodide/Alexa Fluor 488 staining-based flow cytometric analysis (reference value: 4.05 to 4.68%); type: functional
MDA-MB-231 [5] = experiment: Induction of apoptosis in human MDA-MB-231 cells assessed as early apoptotic cells at 7.5 uM after 24 hrs by annexin V-propidium iodide/Alexa Fluor 488 staining-based flow cytometric analysis (reference value: 4.05 to 4.68%); type: functional
MDA-MB-231 [6] = experiment: Cell cycle arrest in human MDA-MB-231 cells assessed as accumulation at G0/G1 phase at 7.5 uM after 24 hrs by propidium iodide staining-based flow cytometric analysis (reference value: 44.3 to 47.1%); type: functional
MDA-MB-231 [7] = experiment: Antimigratory activity against human MDA-MB-231 cells at >= 2.5 uM after 48 hrs by transwell assay
MDA-MB-231 [8] = experiment: Induction of apoptosis in human MDA-MB-231 cells assessed as early apoptotic cells at 2.5 uM after 24 hrs by annexin V-propidium iodide/Alexa Fluor 488 staining-based flow cytometric analysis (reference value: 4.05 to 4.68%); type: functional
MDA-MB-231 [9] = experiment: Cell cycle arrest in human MDA-MB-231 cells assessed as accumulation at S phase at 5 uM after 24 hrs by propidium iodide staining-based flow cytometric analysis (reference value: 32.5 to 34.7%); type: functional
MDA-MB-231 [10] = experiment: Cell cycle arrest in human MDA-MB-231 cells assessed as accumulation at G0/G1 phase at 2.5 uM after 24 hrs by propidium iodide staining-based flow cytometric analysis (reference value: 44.3 to 47.1%); type: functional
MDA-MB-231 [11] = experiment: Cell cycle arrest in human MDA-MB-231 cells assessed as accumulation at G2/M phase at 2.5 uM after 24 hrs by propidium iodide staining-based flow cytometric analysis (reference value: 18.2 to 23.1%); type: functional
MDA-MB-231 [12] = experiment: Induction of apoptosis in human MDA-MB-231 cells assessed as late apoptotic cells at 2.5 uM after 24 hrs by annexin V-propidium iodide/Alexa Fluor 488 staining-based flow cytometric analysis (reference value: 2.08 to 3.78%); type: functional; outline: as §1
[13] = Cytotoxicity against human H1299 cells assessed as growth inhibition after 24 to 72 hrs by MTT assay; type: functional, cell-based; conditions: NCI-H1299; outline: as §2
MDA-MB-231 [14] = experiment: Cell cycle arrest in human MDA-MB-231 cells assessed as accumulation at G2/M phase at 5 uM after 24 hrs by propidium iodide staining-based flow cytometric analysis (reference value: 18.2 to 23.1%); type: functional
MDA-MB-231 [15] = experiment: Induction of apoptosis in human MDA-MB-231 cells assessed as early apoptotic cells at 5 uM after 24 hrs by annexin V-propidium iodide/Alexa Fluor 488 staining-based flow cytometric analysis (reference value: 4.05 to 4.68%); type: functional
MDA-MB-231 [16] = experiment: Cell cycle arrest in human MDA-MB-231 cells assessed as accumulation at S phase at 7.5 uM after 24 hrs by propidium iodide staining-based flow cytometric analysis (reference value: 32.5 to 34.7%); type: functional
MDA-MB-231 [17] = experiment: Cell cycle arrest in human MDA-MB-231 cells assessed as accumulation at G2/M phase at 7.5 uM after 24 hrs by propidium iodide staining-based flow cytometric analysis (reference value: 18.2 to 23.1%); type: functional
MDA-MB-231 [18] = experiment: Induction of apoptosis in human MDA-MB-231 cells after 24 hrs by annexin V-propidium iodide/Alexa Fluor 488 staining-based flow cytometric analysis; type: functional, cell-based
MDA-MB-231 [19] = experiment: Induction of apoptosis in human MDA-MB-231 cells assessed as late apoptotic cells at 5 uM after 24 hrs by annexin V-propidium iodide/Alexa Fluor 488 staining-based flow cytometric analysis (reference value: 2.08 to 3.78%); type: functional; outline: as §1
MDA-MB-231 [20] = experiment: Cell cycle arrest in human MDA-MB-231 cells assessed as accumulation at G0/G1 phase at 5 uM after 24 hrs by propidium iodide staining-based flow cytometric analysis (reference value: 44.3 to 47.1%); type: functional
MDA-MB-231 [21] = experiment: Induction of apoptosis in human MDA-MB-231 cells assessed as late apoptotic cells at 7.5 uM after 24 hrs by annexin V-propidium iodide/Alexa Fluor 488 staining-based flow cytometric analysis (reference value: 2.08 to 3.78%); type: functional; outline: as §1

With COC(=O)c1cc2c3ccccc3[nH]c2c2cn(-c3ccc(C)cc3Br)c[n+]12.[Cl-] as the molecule, how does the Activity (MDA-MB-231 [1]) read?
The Activity was 25.32%.

What about the Activity (MDA-MB-231 [2]) of the same molecule?
The Activity was 19.5%.

What about the Activity (Mus musculus) of the same molecule?
The Activity was “Non-toxic”.

What about the TGI (4T1) of the same molecule?
The TGI was “inactive”.

What about the pIC50 (MDA-MB-231 [3]) of the same molecule?
The pIC50 was 5.14.

And the pIC50 (MCF7)?
The pIC50 was 5.16.

What about the pIC50 (MDA-MB-468) of the same molecule?
The pIC50 was 5.24.

And the Activity (MDA-MB-231 [4])?
Its Activity is 55.63%.

And the Activity (MDA-MB-231 [5])?
The Activity was 24.22%.

And the Activity (MDA-MB-231 [6])?
Its Activity is 43%.

What about the Activity (MDA-MB-231 [7]) of the same molecule?
Its Activity is “Active”.

And the Activity (MDA-MB-231 [8])?
Its Activity is 5.42%.

What about the Activity (MDA-MB-231 [9]) of the same molecule?
The Activity was 17.9%.

What about the Activity (MDA-MB-231 [10]) of the same molecule?
The Activity was 56.8%.

And the Activity (MDA-MB-231 [11])?
Its Activity is 23.6%.

And the Activity (MDA-MB-231 [12])?
The Activity was 3.49%.

And the pIC50 [13]?
Its pIC50 is 5.11.

And the Activity (MDA-MB-231 [14])?
The Activity was 34.7%.

And the Activity (MDA-MB-231 [15])?
The Activity was 6.93%.

What about the Activity (MDA-MB-231 [16]) of the same molecule?
Its Activity is 24.4%.

What about the Activity (MDA-MB-231 [17]) of the same molecule?
Its Activity is 32.5%.

What about the Activity (MDA-MB-231 [18]) of the same molecule?
Its Activity is “Dose-dependent effect”.

What about the Activity (MDA-MB-231 [19]) of the same molecule?
Its Activity is 4.06%.

And the Activity (MDA-MB-231 [20])?
The Activity was 47.3%.

What about the Activity (MDA-MB-231 [21]) of the same molecule?
The Activity was 16.58%.

Which Activity (MDA-MB-231 [1]) does the source give for COC(=O)c1cc2c3ccccc3[nH]c2c2cn(-c3ccc(C(F)(F)F)cc3)c[n+]12.[Cl-] here?
Its Activity is 14.31%.

What about the Activity (MDA-MB-231 [2]) of the same molecule?
Its Activity is 26.7%.

What about the Activity (Mus musculus) of the same molecule?
The Activity was “Non-toxic”.

And the inhibition in vivo at 10 mg/kg (4T1; 4T1, 840 h, read-out: TGI)?
The inhibition in vivo at 10 mg/kg was 20%.

What about the pIC50 (MDA-MB-231 [3]) of the same molecule?
The pIC50 was 5.10.

And the pIC50 (MCF7)?
Its pIC50 is 4.85.

And the pIC50 (MDA-MB-468)?
Its pIC50 is 4.95.

And the Activity (MDA-MB-231 [4])?
Its Activity is 14.3%.

And the Activity (MDA-MB-231 [5])?
Its Activity is 9.28%.

And the Activity (MDA-MB-231 [6])?
The Activity was 34.1%.

What about the Activity (MDA-MB-231 [7]) of the same molecule?
Its Activity is “Active”.

And the Activity (MDA-MB-231 [8])?
The Activity was 4.4%.

What about the Activity (MDA-MB-231 [9]) of the same molecule?
The Activity was 19%.

What about the Activity (MDA-MB-231 [10]) of the same molecule?
Its Activity is 50.4%.

And the Activity (MDA-MB-231 [11])?
Its Activity is 22.8%.

And the Activity (MDA-MB-231 [12])?
Its Activity is 2.87%.

And the pIC50 [13]?
Its pIC50 is 5.35.

What about the Activity (MDA-MB-231 [14]) of the same molecule?
Its Activity is 35.5%.

And the Activity (MDA-MB-231 [15])?
The Activity was 5.23%.

And the Activity (MDA-MB-231 [16])?
Its Activity is 27.6%.

And the Activity (MDA-MB-231 [17])?
The Activity was 38.2%.

What about the Activity (MDA-MB-231 [18]) of the same molecule?
Its Activity is “Dose-dependent effect”.

And the Activity (MDA-MB-231 [19])?
The Activity was 2.31%.

What about the Activity (MDA-MB-231 [20]) of the same molecule?
Its Activity is 45.3%.

What about the Activity (MDA-MB-231 [21]) of the same molecule?
The Activity was 9.02%.

For COC(=O)c1cc2c3ccccc3[nH]c2c2cn(-c3ccc(F)cc3Cl)c[n+]12.[Cl-], which Activity (MDA-MB-231 [1]) is on record?
Its Activity is 11.92%.

What about the Activity (MDA-MB-231 [2]) of the same molecule?
Its Activity is 29.8%.

What about the Activity (Mus musculus) of the same molecule?
The Activity was “Non-toxic”.

What about the TGI (4T1) of the same molecule?
The TGI was “inactive”.

And the pIC50 (MDA-MB-231 [3])?
The pIC50 was 5.35.

And the pIC50 (MCF7)?
The pIC50 was 5.17.

What about the pIC50 (MDA-MB-468) of the same molecule?
The pIC50 was 5.23.

And the Activity (MDA-MB-231 [4])?
The Activity was 14.4%.

What about the Activity (MDA-MB-231 [5]) of the same molecule?
Its Activity is 12.14%.

What about the Activity (MDA-MB-231 [6]) of the same molecule?
The Activity was 31.1%.

And the Activity (MDA-MB-231 [7])?
Its Activity is “Active”.

What about the Activity (MDA-MB-231 [8]) of the same molecule?
Its Activity is 2.21%.

What about the Activity (MDA-MB-231 [9]) of the same molecule?
Its Activity is 21.8%.

And the Activity (MDA-MB-231 [10])?
Its Activity is 46.7%.

What about the Activity (MDA-MB-231 [11]) of the same molecule?
The Activity was 23.4%.

What about the Activity (MDA-MB-231 [12]) of the same molecule?
The Activity was 1.16%.

What about the pIC50 [13] of the same molecule?
Its pIC50 is 5.29.

What about the Activity (MDA-MB-231 [14]) of the same molecule?
The Activity was 33.9%.

And the Activity (MDA-MB-231 [15])?
Its Activity is 4.72%.

What about the Activity (MDA-MB-231 [16]) of the same molecule?
The Activity was 28.22%.

And the Activity (MDA-MB-231 [17])?
The Activity was 40.6%.

And the Activity (MDA-MB-231 [18])?
The Activity was “Dose-dependent effect”.

What about the Activity (MDA-MB-231 [19]) of the same molecule?
The Activity was 3.26%.

And the Activity (MDA-MB-231 [20])?
Its Activity is 46.6%.

What about the Activity (MDA-MB-231 [21]) of the same molecule?
The Activity was 7.04%.
